From PubChem BioAssay
Active and inactive are the calls of the source.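 The calls were made as follows, unless noted: active = fluorescence slope after compound addition differing from the mean of all tested samples at 99.7% confidence, mostly higher but some lower; inactive = the rest.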

Assays:
[1] = inhibitors of TNFa-induced NFkB p65 translocation, primary screen, imaging, HUVEC, MLSMR starter and 10KST1 sets (AID 438;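 active = inhibition above 20% together with a positive visual image hit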;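 also: compound added about 3h40 before a 20 min TNFalpha stimulation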;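 as to inhibition: signal is the nuclear over cytoplasmic p65 intensity ratio per well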); conditions: HUVEC TNFa-induced p65 nuclear translocation; cell count: measured here: nuclei count (cytotoxicity indicator), at 2.08 µM; inhibition: at 2 µM, stronger effect = higher value, 0% TNFa-plus-vehicle, 100% no-TNFa wells
[2] = inhibitors of mutant huntingtin aggregation, primary screen, imaging, exon1htt(103Q)mCFP cells, high-content imaging (AID 483;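 active = visual image review flags a hit and inhibition of aggregation exceeds 20%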;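 also: compound exposure lasted 3 days before fixation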;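 as to nuclei count: percent of the per-plate median nuclei count of sample wells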); conditions: exon1htt(103Q)mCFP cell line, aggregate imaging, at 2 µM; inhibition of aggregation: stronger effect = higher value; nuclei count: measured here: cell count, toxicity
[3] = inhibitors of E-selectin induction by TNFa, primary screen, imaging, HUVEC, immunofluorescence, MLSMR starter and 10KST1 sets (AID 487;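 active = visually confirmed hit in the image check and inhibition above 20%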;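 as to inhibition: signal is fraction of cell area covered by stained E-selectin grains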;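 as to nuclei count: 100% = median nuclei count of all wells on the same plate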); conditions: HUVEC TNFalpha-induced E-selectin immunofluorescence imaging, at 2 µM; inhibition: stronger effect = higher value; nuclei count: measured here: cell number, toxicity
[4] = molecular target: Voltage-gated potassium channel subunit beta-2 (Rattus norvegicus) (UniProt P62483); assay: KvBeta enzyme negative modulators, primary screen, biochemical, NADPH fluorescence (AID 622;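 active = fluorescence slope higher than the sample average by over 3 SD, cut at about -0.22 in these data, passing the limit was not always enough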;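 also: slope of raw intensity against log time taken from 70 to 1610 s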); conditions: recombinant KvBeta, 4-cyanobenzaldehyde reduction, at 10 µM, stronger effect = higher value
Sequence of Voltage-gated potassium channel subunit beta-2 (Rattus norvegicus) (P62483 whole entry, looked up): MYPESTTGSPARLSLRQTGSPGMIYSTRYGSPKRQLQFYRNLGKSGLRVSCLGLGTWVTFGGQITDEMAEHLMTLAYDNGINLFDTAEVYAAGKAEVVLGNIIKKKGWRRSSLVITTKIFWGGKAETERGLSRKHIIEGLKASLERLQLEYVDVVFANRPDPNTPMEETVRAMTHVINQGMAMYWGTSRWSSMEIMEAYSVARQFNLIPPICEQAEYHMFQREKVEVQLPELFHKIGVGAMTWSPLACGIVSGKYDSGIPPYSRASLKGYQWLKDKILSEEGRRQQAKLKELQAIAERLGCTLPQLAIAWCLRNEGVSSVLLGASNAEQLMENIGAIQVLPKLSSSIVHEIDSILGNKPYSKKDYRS

[5] = molecular target: Voltage-gated potassium channel subunit beta-2 (Rattus norvegicus) (UniProt P62483); assay: KvBeta positive modulators, primary screen, biochemical, NADPH fluorescence (AID 623;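 active = NADPH fluorescence slope more negative than the mean of all samples by about 3 SD, 99.7% confidence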;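 also: fluorescence intensity change per second fitted from 20 to 320 s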); conditions: Recombinant KvBeta, NADPH fluorescence decrease slope, 10 min; at 10 µM; stronger effect = lower value
[6] = molecular target: Muscarinic acetylcholine receptor M4 (Homo sapiens) (UniProt P08173); assay: compounds altering M4/GIRK thallium flux, either direction, primary screen, M4 allosteric agonist project, cell-based, HEK293 M4/GIRK, BTC-AM (AID 625); conditions: at 10 µM, actives lie on both sides;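 also: thallium influx through GIRK channels coupled to M4 in HEK293 cells with BTC-AM dye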
Sequence of Muscarinic acetylcholine receptor M4 (Homo sapiens) (P08173 whole entry, looked up): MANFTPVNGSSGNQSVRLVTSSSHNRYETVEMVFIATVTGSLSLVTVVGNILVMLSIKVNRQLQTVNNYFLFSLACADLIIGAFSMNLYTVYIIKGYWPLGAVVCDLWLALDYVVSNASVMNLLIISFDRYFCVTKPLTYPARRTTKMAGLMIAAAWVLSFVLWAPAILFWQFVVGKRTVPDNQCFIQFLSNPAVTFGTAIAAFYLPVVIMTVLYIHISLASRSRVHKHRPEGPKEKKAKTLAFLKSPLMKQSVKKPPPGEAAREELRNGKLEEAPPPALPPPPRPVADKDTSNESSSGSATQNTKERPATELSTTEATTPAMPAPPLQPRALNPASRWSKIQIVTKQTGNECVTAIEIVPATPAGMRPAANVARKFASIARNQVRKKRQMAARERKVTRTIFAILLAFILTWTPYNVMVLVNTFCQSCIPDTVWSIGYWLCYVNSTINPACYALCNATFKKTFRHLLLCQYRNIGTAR
How it was run: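 Material: HEK293 cells with M4 receptor and GIRK channels; Times: cells overnight at 37 °C, BTC-AM loading 1 h, reads 2 min total; Technique: kinetic BTC-AM fluorescence sampled at 1 Hz, 10 s pre-addition baseline; Read-out basis: slope over 15–24 s of trace normalized to starting intensity; Controls: carbachol positive, DMSO negative.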

[7] = inhibitors of Sendai virus-induced IRF3 signaling, primary screen, TLR/RLR signaling modifier project, cell-based, Sendai virus stimulus, luciferase, 10K MLSCN set (AID 602276;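 active = inhibition at or above 50% at 10 µM; inactive = inhibition below 50%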;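 also: firefly luciferase from ISG56 promoter only with Renilla not read in this screen; 0% = Sendai virus plus DMSO and 100% = medium plus DMSO without virus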); conditions: HEK293 RL24 IRF3 luciferase reporter, at 10 µM, stronger effect = higher value
[8] = inhibitors of poly I:C-induced TLR3 signaling, primary screen, cell-based, poly I:C stimulus, luciferase, 10K MLSCN set (AID 602277;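 active = inhibition of the reporter signal at or above 50%; inactive = inhibition below 50%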); conditions: HEK293-TLR3 RL24 IRF3 luciferase reporter, at 10 µM, stronger effect = higher value

Row | SMILES | cell count [1] | inhibition [1] | inhibition of aggregation [2] | nuclei count [2] [%] | inhibition [3] | nuclei count [3] [%] | fluorescence slope [4] | NADPH fluorescence slope [5] | fluorescence slope [6] | inhibition [7] | inhibition [8]
1 | O=C(CCCCCn1c(SCc2ccncc2)nc2ccccc2c1=O)NCc1ccco1 | 458 | -10.3% (inactive) | -29.8% (inactive) | 109 | -25.1% (inactive) | 94.5 | -0.498 (inactive) | -1.1e-05 (inactive) | 0.00498 (inactive) | 8.7% (inactive) | 15.5% (inactive)
2 | COC(=O)c1cc(NC(=O)C2COc3ccccc3O2)cc(C(=O)OC)c1 (stereo not drawn) | 462 | 6.8% (inactive) | 16.1% (inactive) | 101 | -15.6% (inactive) | 107 | -0.517 (inactive) | -3e-05 (inactive) | 0.00524 (inactive) | 11.6% (inactive) | -7.02% (inactive)
3 | CCCOc1ccc(C2c3c(oc4ccccc4c3=O)C(=O)N2CCCN2CCOCC2)cc1 (stereo not drawn) | 559 | 16.8% (inactive) | 26.2% (inactive) | 100 | -18.5% (inactive) | 101 | -0.413 (inactive) | -1.1e-05 (inactive) | 0.00521 (inactive) | 11.7% (inactive) | 21.3% (inactive)
4 | CCOC(=O)C1=C(C)NC(=O)C(C#N)C1c1ccco1 (stereo not drawn) | 319 | -1.2% (inactive) | 6.1% (inactive) | 86.2 | -59.3% (inactive) | 127 | -0.39 (inactive) | 3.3e-05 (inactive) | 0.00489 (inactive) | 15.7% (inactive) | 20.3% (inactive)
5 | CCOC(=O)N1CCN(CC(=O)Nc2c(C(=O)OC)[nH]c3cccc(Cl)c23)CC1 | 556 | -15.5% (inactive) | -5.4% (inactive) | 96.1 | -23.3% (inactive) | 94 | -0.214 (inactive) | -2.3e-05 (inactive) | 0.00534 (inactive) | 20% (inactive) | -2.65% (inactive)
6 | O=C(NCc1ccco1)Nc1ccc2nsnc2c1 | 683 | -6.1% (inactive) | -22.1% (inactive) | 113 | -138% (inactive) | 119 | -0.445 (inactive) | -2.6e-05 (inactive) | 0.00612 (inactive) | -31.4% (inactive) | -83.7% (inactive)
7 | O=C(Cn1c(=O)[nH]c2ccsc2c1=O)NC1CCCCCC1 | 468 | -0.7% (inactive) | 19.2% (inactive) | 104 | 13.2% (inactive) | 107 | -0.26 (inactive) | -3.5e-06 (inactive) | 0.0062 (inactive) | 17.6% (inactive) | 9.21% (inactive)
8 | O=C(OCc1cc2ccccc2[nH]c1=O)c1ccncc1 | 826 | -3.9% (inactive) | 25.6% (inactive) | 104 | -66% (inactive) | 115 | -0.536 (inactive) | -4.4e-05 (inactive) | 0.00554 (inactive) | 19.9% (inactive) | 23.1% (inactive)
9 | CCn1nnnc1NCc1cccn1C | 401 | 11% (inactive) | -12% (inactive) | 110 | -41.2% (inactive) | 100 | -0.414 (inactive) | 0.000106 (inactive) | 0.00612 (inactive) | 16.1% (inactive) | 22% (inactive)
10 | Fc1c(F)c(F)c(CSc2nc3ccccc3[nH]2)c(F)c1F | 423 | 0% (inactive) | 28.9% (inactive) | 82.8 | -40.6% (inactive) | 86.2 | -0.562 (inactive) | -3.7e-05 (inactive) | 0.0075 (inactive) | -6.35% (inactive) | -46.6% (inactive)
11 | O=C1CNCc2[nH]c3ccccc3c2N1c1ccccc1 | 377 | 3.9% (inactive) | 9.4% (inactive) | 104 | -124% (inactive) | 118 | -0.509 (inactive) | -3.5e-05 (inactive) | 0.00541 (inactive) | 17.2% (inactive) | 17.9% (inactive)
12 | CCOc1ccc(OCC)c2sc(C)nc12 | 339 | 2.4% (inactive) | 8.2% (inactive) | 102 | 1% (inactive) | 106 | -0.591 (inactive) | -5.9e-05 (inactive) | 0.00571 (inactive) | 12.4% (inactive) | -8.47% (inactive)
13 | Cc1ccc(S(=O)(=O)N(C)c2ccc(OCC(=O)OCc3c(C)noc3C)cc2)cc1 | 455 | -15.1% (inactive) | 8.4% (inactive) | 146 | -15.8% (inactive) | 108 | -0.583 (inactive) | -3.3e-05 (inactive) | 0.00507 (inactive) | 5.73% (inactive) | 14.5% (inactive)
14 | CCOC(=O)CNS(=O)(=O)c1c(C)noc1C | 562 | -2.5% (inactive) | -0.2% (inactive) | 108 | -40.9% (inactive) | 105 | -0.441 (inactive) | -0.000338 (inactive) | 0.00456 (inactive) | 1.51% (inactive) | 2.6% (inactive)
15 | Nc1nc(C2C(=O)CCCC2=O)cs1 | 391 | -16.3% (inactive) | -1.6% (inactive) | 103 | -93.1% (inactive) | 148 | -0.511 (inactive) | -9.1e-05 (inactive) | 0.00345 (inactive) | 8.39% (inactive) | 2.35% (inactive)
16 | O=c1c[n+]([O-])c2ccccc2n1OCc1ccccn1 | 649 | -0.8% (inactive) | -17.9% (inactive) | 103 | -73% (inactive) | 106 | -0.464 (inactive) | 2.5e-05 (inactive) | 0.00798 (inactive) | -4.06% (inactive) | -7.39% (inactive)
17 | CCOC(=O)C1CCN(C(=O)c2c(-c3c(Cl)cccc3Cl)noc2C)CC1 | 376 | 1.6% (inactive) | 20.9% (inactive) | 94.8 | -89.8% (inactive) | 110 | -0.557 (inactive) | -4.4e-05 (inactive) | 0.00598 (inactive) | 4.89% (inactive) | 12.6% (inactive)
18 | Cc1ccccc1NC(=O)C1CCN(c2cnccn2)CC1 | 304 | 2.2% (inactive) | -10.2% (inactive) | 86.3 | -42.9% (inactive) | 111 | -0.543 (inactive) | -1.5e-06 (inactive) | 0.00512 (inactive) | 5.1% (inactive) | 15.6% (inactive)
19 | CCn1c(SCC(=O)c2ccc3c(c2)OCCO3)nnc1-c1ccco1 | 571 | -38.8% (inactive) | -1% (inactive) | 115 | -52.3% (inactive) | 117 | -0.514 (inactive) | -2.2e-05 (inactive) | 0.00561 (inactive) | 11.1% (inactive) | 0.911% (inactive)
20 | CCOc1cccc(OCCOCCN2CCCC2)c1 | 802 | 0.5% (inactive) | 2.1% (inactive) | 79.5 | -29.7% (inactive) | 103 | -0.229 (inactive) | -1.9e-05 (inactive) | 0.00581 (inactive) | 14.6% (inactive) | 13.2% (inactive)
21 | Cc1nnc2ccc(N3CCC4(CC3)OCCO4)nn12 | 538 | -21% (inactive) | 9.6% (inactive) | 112 | -83% (inactive) | 117 | -0.322 (inactive) | -3.3e-05 (inactive) | 0.00635 (inactive) | 12.5% (inactive) | 8.72% (inactive)
22 | CCOc1cc(C2C(C#N)=C(N)OC(C)=C2C(C)=O)cc(Br)c1O (stereo not drawn) | 235 | 11% (inactive) | -9.7% (inactive) | 95.5 | -29.3% (inactive) | 97.7 | -0.252 (inactive) | -2.9e-05 (inactive) | 0.00684 (inactive) | 12.3% (inactive) | 20.1% (inactive)
23 | Cc1nc2ccccc2c(=O)n1NC(=O)c1ccc(F)cc1Cl | 302 | 5% (inactive) | 9.2% (inactive) | 87.5 | 21.5% (inactive) | 70.3 | -0.483 (inactive) | -2.3e-05 (inactive) | 0.00433 (inactive) | 10.8% (inactive) | 8.86% (inactive)
24 | CCOC(=O)N1CCC(NC(=O)c2ccc(OC)c(CN3CC(=O)N4CCCC4C3=O)c2)CC1 (stereo not drawn) | 532 | -18.9% (inactive) | 2.9% (inactive) | 98 | -71.7% (inactive) | 94.9 | -0.447 (inactive) | -4.9e-05 (inactive) | 0.00582 (inactive) | 13.2% (inactive) | 24.9% (inactive)
25 | CCCCOc1ccc(-c2nnn(CC(=O)NCc3ccco3)n2)cc1 | 457 | 3.9% (inactive) | -61.8% (inactive) | 18.8 | -62% (inactive) | 104 | -0.523 (inactive) | -0.000212 (inactive) | 0.00448 (inactive) | 30.6% (inactive) | -15.6% (inactive)
26 | COc1ccc(OC)c(C2=NOC(C(=O)Nc3cccnc3)C2)c1 (stereo not drawn) | 738 | -14.3% (inactive) | -1.9% (inactive) | 100 | -31.9% (inactive) | 93 | -0.561 (inactive) | 5.2e-07 (inactive) | 0.00522 (inactive) | 4.03% (inactive) | 2.04% (inactive)
27 | Cc1ccc(C2CC(c3cccc(Br)c3)Nc3nnnn32)cc1 (stereo not drawn) | 460 | -10% (inactive) | -4.9% (inactive) | 90.9 | -1.3% (inactive) | 79.9 | -0.579 (inactive) | 1.4e-05 (inactive) | 0.00604 (inactive) | 25.2% (inactive) | 26% (inactive)
28 | O=C(Nc1ccc2nn(-c3ccccc3)nc2c1)c1ccc(Br)o1 | 355 | -1.7% (inactive) | 9.1% (inactive) | 106 | 6.4% (inactive) | 101 | -0.213 (inactive) | -2.9e-05 (inactive) | 0.00781 (inactive) | -22.8% (inactive) | -70.4% (inactive)
